Test: Toxicity liver stage against HepG2, at 10uM
Assay type: cell-based
Set-up: test concentration 10 uM, cell line HepG2-A16-CD81EGFP
Conditions: human, HepG2-A16-CD81EGFP cells; read-out: INHIBITION
Summary of the method: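 Uninfected HepG2-A16-CD81EGFP cells, 3 × 10^3 per well, 1536-well, plated on prespotted compound at 10 μM final, parasite-free screening media added to match infected plates; puromycin 10 μM positive, DMSO 0.5% negative; run in parallel with 48 h PbLuc assay at 37 °C, 5% CO2; viability by CellTiter-Glo luminescence, normalized to controls.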

Compound	cytotoxicity at 10 µM [%]
Cc1nnc(N(CCC#N)CCC#N)s1	-0.402
CCC(C)(C)n1nnnc1C(c1cccs1)N1CCCCC1 (stereo unspecified)	2.09
COc1ccccc1CNc1c(O)c(=O)c1=O	4.65
CSc1ccc(CNC(=O)Cc2c(C)n[nH]c2C)cc1	4.16
COCC(O)CN1CCC(=O)N(CC2CC2)Cc2ccccc21 (stereo unspecified)	2.76
O=C(c1cc(=O)c(OCc2ccccc2F)co1)N1CCSCC1	-3.82
O=C(c1cc(=O)c(OCc2ccccc2)co1)N1CCSCC1	-0.295
COc1cccc(NC(=O)Nc2ccc3c(c2)CC(=O)N3)c1	-2.35
O=C(C1CCSCC1)N1CC[C@H]2OCC[C@@]2(COCC2CC2)C1	-1.16
Cn1nc(C(=O)N2CCCC2)c2c1CN(CC1CCOCC1)C2	-2.51
CNC(=O)[C@@H]1C[C@H]2CN(C(=O)c3ccccn3)C[C@H]2N1C(C)C	7.45
O=C(Cc1ccccn1)N1CCC2(CC1)CN(c1ccccn1)CCO2	8.85
CN(C)C(=O)N1CCN(C(=O)c2ccc(Cl)cc2)CC2(CNC(=O)C2)C1 (stereo unspecified)	10.5
O=c1ccc(-c2cccs2)nn1CN1CCc2ccccc2C1	14.3
O=C1CCSCC(C(=O)N2CCOCC2)N1 (stereo unspecified)	-11.3
COC(=O)c1sccc1S(=O)(=O)N1CCC(Oc2cccnn2)CC1	-4.82
COCCN1C(=O)CCC12CCN(C(=O)CC1CC1)CC2	3.73
CCc1cnc(N2CC3(CCN(C(=O)c4ccoc4)C3)C2)nc1	-8.37
CCn1nccc1CNC(=O)C1CCC1	-2.17
CC(C(=O)N1CCN(C)CC1)n1cc(Br)cn1 (stereo unspecified)	3.6
COc1ccc(OC)c(Nc2nc3c(C)nn(C)c3c(=O)n2C)c1	-2.73
Cn1nc(C(=O)NC2CC(C)(C)NC(C)(C)C2)cc1NC(=O)C1CC1	0.754
c1cnc(-c2nn3c(CN4CCCCCC4)nnc3s2)cn1	10.8

Compound	cytotoxicity at 10 µM [%]
CNC(=O)[C@@H]1CN(C(=O)COC)C[C@H]1c1ccnc(N2CCCC2)n1	2.75
Cc1cc(Nc2cnccn2)cc(C2CCCN2)n1 (stereo unspecified)	2.54
CCC(=O)N1CCCC(c2cc(Nc3ncccn3)nc(C)n2)C1 (stereo unspecified)	-3.48
CC(C)(C)c1nnc2n1C(C(=O)N1CCCC1)CC2 (stereo unspecified)	1.61
Cc1cccc(-c2ccc(C(=O)N3CCN(C4CC4)CC3)c(=O)[nH]2)c1	13.2
CC(C(N)=O)N1CCN(c2ncc(Br)cn2)CC1 (stereo unspecified)	3.23
CC(NC(=O)CCCN(C)C)c1cn(-c2ccccc2)nn1 (stereo unspecified)	-22.7
Cc1ccc(C(=O)N2CCC3(CCCCC3)C2)c(=O)[nH]1	-2.47
COCCS(=O)(=O)Cc1csc(NC(C)=O)n1	-2.93
CCOCC1CCCN(C(=O)NCc2cn3c(C)cccc3n2)C1 (stereo unspecified)	12.8
COc1ccc(C#N)cc1CSCCN1CCOCC1	6.14
CC(C)C(=O)N1CCCC1C(=O)Nc1ccc(F)c(F)c1 (stereo unspecified)	-1.57
CCN(CC)C(=O)CNC(=O)N1CCC(c2ccc(OC)cc2)C1 (stereo unspecified)	-5.51
NC(=O)COc1ccc(CNC(=O)CN2CCc3ccccc32)cc1	-4.07
CCN(C(=O)C1CC1)C(c1cccnc1)c1ccc2c(c1)CCO2 (stereo unspecified)	1.46
Cc1cc(C)cc(C2(C(=O)NCC(C)CN3CCCC3=O)CC2)c1 (stereo unspecified)	1.42
COc1c(CNC(C)C(=O)NC2CCCC2)c(C)nn1C (stereo unspecified)	-8.45
CC(=O)N1CCCN(C(=O)NC(C)c2csc3ccccc23)CC1 (stereo unspecified)	-4.6
CC(C)(C)n1nc(C(=O)NCC2(C(N)=O)CCOCC2)cc1C1CC1	-15.9
N#CC(NC(=O)CC1CCSCC1)c1cnn(-c2ccccc2)c1 (stereo unspecified)	6.1
Cc1cnn(C2CCCN(C(=O)Cn3ccc(=O)n(C)c3=O)C2)c1 (stereo unspecified)	1.99
Cc1cc(NC(=O)CN2CCCC2c2noc(C3CC3)n2)no1 (stereo unspecified)	-13
COCc1cncc2c1CCN(C(=O)c1ccoc1C)C2	-81.1

Compound	cytotoxicity at 10 µM [%]
CNC(=O)[C@@]12CCO[C@@H]1CCN(S(=O)(=O)c1ccc(C)cc1)C2	-69.9
O=C(c1ccsc1)N1CCN2C[C@H](OCc3cccnc3)C[C@H]2C1	0.59
CN(C)c1ncc2c(n1)N(C)CCN(CC1CC1)C2=O	-1.36
CC[C@H](C)[C@H](N)C(=O)Nc1nc(-c2cnc(N(C)C)nc2)cs1	-9.44
Cc1ncc(-c2ccnc(N3CCN(C)CC3)n2)c(-c2cccnc2)n1	4.36
CN(Cc1cn[nH]c1-c1ccc(F)cc1)C(=O)CCC1CC1	9.12
O=C(CN1CCOc2ccccc2C1)NCc1cc2n(n1)CCNC2	1.03
Cc1cnccc1CNCc1ccc(OC23CCCN(CC2)C3)cc1 (stereo unspecified)	-12.3
Cc1nc(CC(=O)N2CCN(CCOc3ccccc3)CC2)cs1	-15.2
Cc1ccnn1CC(=O)N(C)Cc1ccc(-n2cccn2)cc1	0.0616
Cc1ccccc1OCC1CCCN(C(=O)CNC(=O)N(C)C)C1 (stereo unspecified)	-4.46
COCCC(=O)N(Cc1cccnc1)CC1CCN(C2CCCC2)CC1	-5
O=C(c1cccnc1O)N1CCC2(CCCO2)CC1	7.28
CC(c1ccccn1)N(C)Cc1cc2cc3c(cc2[nH]c1=O)OCO3 (stereo unspecified)	11.7
COc1nc2ccccc2cc1CN1CCCC(CNC(C)=O)C1 (stereo unspecified)	1.9
Cn1ccc(C(=O)N2CCCN(CCCc3ccccc3)CC2)cc1=O	-0.942
CCOCc1nc2c(c(NCCNC(C)=O)n1)CCN(C(C)=O)CC2	9.93
O=c1[nH]c(NCc2cccc(-c3ccccc3)c2)nc2c1CCNC2	3.3
Cc1nonc1CN1CC[C@@](O)(C2CCC2)[C@H](C)C1	17.5
CC(=O)Nc1ncc(S(=O)(=O)N2CCOCC2)s1	4.81
CN1CCC(Oc2ccc(NC(=O)c3ccccc3)cc2)CC1	-5.13
CCc1nc(NC2CCN(CC(=O)NC3CC3)CC2)c2cnn(C)c2n1	4.99
CCCNC(=O)CCC(=O)N1CCC(c2noc3cc(F)ccc23)CC1	2.45

Compound	cytotoxicity at 10 µM [%]
CC(C)Oc1cc(N2CCC(N3CCC(O)CC3)CC2)nc(N)n1	-12.2
O=C(NC1CC(=O)N(Cc2cccc(F)c2)C1)c1ccncc1 (stereo unspecified)	-7.41
CC(=O)N1CCCC1c1ccc(C(=O)N2CCOCC2)s1 (stereo unspecified)	6.92
Fc1ccc2[nH]c(C3CCCN3CCc3ccccn3)nc2c1 (stereo unspecified)	-9.7
CN(C)CC(=O)N1CCCC2(CCC(=O)N(CCc3c[nH]cn3)C2)C1 (stereo unspecified)	-8.77
CCOCCn1nc(C)cc1C(=O)N1CCN(C(C)C)C(CC)C1 (stereo unspecified)	-14.2
CCC(NC(=O)C1CCN(S(=O)(=O)N(C)C)CC1)c1ccc(C)c(C)c1 (stereo unspecified)	-1.02
COc1cc(CNc2cnn(CC(F)F)c2)ccc1O	0.553
CCCC(=O)N1CCC(C(=O)NCCNc2ncccn2)CC1	-20
COc1cccc2cc(CNCc3ccc(N4CCCC4)nc3)oc12	-5.42
Cc1cc(C)n(C2CCCN(C(=O)CCc3nccs3)C2)n1 (stereo unspecified)	-28.1
NC(=O)c1cnn2c1NCC(CNCCc1cccs1)C2 (stereo unspecified)	-9.63
CCc1nc(C2CCCN(C(=O)c3cc(C(C)C)[nH]n3)C2)no1 (stereo unspecified)	-1.24
Cc1nc(CNC(=O)N(CCCO)C2CCc3ccccc32)oc1C (stereo unspecified)	-13.5
Cc1nc(C2CCCN2Cc2nccn2CC(F)(F)F)no1 (stereo unspecified)	-16.5
CCc1nccn1C1CCCN(C(=O)c2cncnc2C)C1 (stereo unspecified)	-11.8
O=C(CCCOCc1ccccc1)N1CCCC(n2cncn2)C1 (stereo unspecified)	-17.5
COc1c(C)cnc(CN(C)C(=O)c2cccnc2N(C)C)c1C	-12.3
O=C(CCNC(=O)c1ccoc1)Nc1ccccc1F	-8.38
COc1c(C)cnc(CN(C)C(=O)c2ccccn2)c1C	0.22
CC(NC(=O)NCCCn1cncn1)c1ccc2c(c1)OCCO2 (stereo unspecified)	-6.85
CCc1nnc2n1CCN(Cc1nc(-c3ccoc3)no1)C2	-4.1
CSCCCN1CCCC1c1noc(C)n1 (stereo unspecified)	-7.59

Compound	cytotoxicity at 10 µM [%]
CN(Cc1ccc2c(c1)OCCO2)C(=O)Cn1cccnc1=O	3.01
Cn1cc(C(=O)N2CCCC(n3cccn3)C2)c2ccccc21 (stereo unspecified)	5.2
Cc1cnn(C2CCCN(C(=O)Cc3cn4ccccc4n3)C2)c1 (stereo unspecified)	-3.15
CCc1nc(CN2CCCC(NCc3ncc(C(C)(C)C)o3)C2)no1 (stereo unspecified)	1.97
Cc1ccc(C)c(CSc2nnc(C(N)C(C)C)o2)c1 (stereo unspecified)	9.24
CN1CC(=O)N(c2ccsc2)CC12CCN(C(=O)CC1CCCC1)C2 (stereo unspecified)	-77.3
Fc1cnc(N2CC[C@@H](N3CCOCC3)[C@@H]2Cc2ccncc2)nc1	0.81
COCC1c2c(cnn2C)CCN1Cc1ccc(F)cc1 (stereo unspecified)	-10.6
O=C(c1ccc[nH]1)N1CCc2onc(COc3cccnc3)c2C1	-62.6
CN(C)Cc1cnc2n1CCN(C(=O)NCc1ccccc1)CC2	-6.41
CO[C@@H]1CC[C@H]2[C@H]1OCCN2CC1CCOCC1	-20.3
Cc1nc(-c2cc(C(=O)N3CCCN(C)CC3)c3ccccn23)cn1C	5.59
CN(C)CC(=O)N1CCC2(CCc3ccc(-c4ccncc4)cc32)CC1	6.34
Cc1ccccc1CN1CCC2(COCc3cnc(N(C)C)nc32)C1 (stereo unspecified)	-8.22
O=C(NC1CC1)[C@H]1C[C@H]2OCC[C@H]2N(CC2CC2)C1	2.76
CCN1C[C@@H]2[C@@H](OC)CCN(S(=O)(=O)c3ccccc3F)[C@@H]2C1	-0.902
c1cnc(N2CCO[C@H]3[C@H](OCC4CC4)CC[C@@H]32)nc1	5.88
Cc1ccc(CNC(=O)c2ccc(S(=O)(=O)N3C[C@H]4C[C@@H]3CN4)cc2)o1	-7.2
O=C(c1ccccn1)N1C[C@H]2CC[C@@H](C1)N(C(=O)CCc1cccs1)C2	-9
